Consider two compounds from ChEMBL document CHEMBL1212777, “Novel VIM metallo-beta-lactamase variant from clinical isolates of Enterobacteriaceae from Algeria” (2010).

Holding throughout (format): functional
Experiment [1] relates to Escherichia coli. The experiment is described as follows: Antimicrobial activity against Escherichia coli harbouring plasmidBK-CMV expressing beta-lactamase VIM-19 […] in presence of 2 ug/ml clavulanic acid.
In experiment [2] the test system is Escherichia coli. In words: Antimicrobial activity against Escherichia coli harbouring plasmid BK-CMV expressing beta-lactamase VIM-19 by microdilution method. Summed up: (§1)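 MIC by dilution on Mueller-Hinton agar, inoculum 10^4 CFU per spot, interpreted by CA-SFM guidelines. Inhibitor combinations where tested: clavulanic acid 2 μg/ml, tazobactam 4 μg/ml, EDTA 0.4 mM. Transconjugants came from rifampin-resistant E. coli C600 selected on rifampin 300 μg/ml plus cefotaxime 0.5 μg/ml. Transformants came from electroporation into E. coli DH5α selected on cefotaxime 0.5 μg/ml.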

In experiment [3] the test system is Providencia stuartii. The experiment is described as follows: Antimicrobial activity against Providencia stuartii 6858 strain expressing beta-lactamase VIM-19 by microdilution method. Summed up: (§2)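 Clinical isolates from intensive care patients. MICs by dilution on Mueller-Hinton agar, inoculum 10^4 CFU per spot, read after growth and interpreted by CA-SFM guidelines. Where the line names an inhibitor, it was held at a fixed level: clavulanic acid 2 μg/ml, tazobactam 4 μg/ml, or EDTA 0.4 mM.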

For experiment [4], the system named is Escherichia coli. In words: Antimicrobial activity against Escherichia coli DH5alpha 2878 transformant expressing beta-lactamase VIM-19 by microdilution method. In a few lines:
as §1

The test system of experiment [5] is Escherichia coli. In words: Antimicrobial activity against Escherichia coli C600 2878 transconjugate expressing beta-lactamase VIM-19 by microdilution method in presence of 2 ug/ml clavulanic acid. In a few lines:
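Rifampin-resistant E. coli C600 recipient mated with the clinical strain. Transconjugants were selected on agar with rifampin 300 μg/ml plus cefotaxime 0.5 μg/ml. MICs by dilution on Mueller-Hinton agar, inoculum 10^4 CFU per spot, CA-SFM interpretation. Inhibitor at a fixed level: clavulanic acid 2 μg/ml or EDTA 0.4 mM.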

Experiment [6] deals with Escherichia coli. The experiment is described as follows: Antimicrobial activity against Escherichia coli DH5alpha 2878 transformant expressing beta-lactamase VIM-19 by microdilution method in presence of 2 ug/ml clavulanic acid. Summed up: as §1
Experiment [7] has as its system Klebsiella pneumoniae. The experiment is described as follows: Antimicrobial activity against Klebsiella pneumoniae 6828 strain expressing beta-lactamase VIM-19 by microdilution method in presence of 2 ug/ml clavulanic acid. In a few lines: as §2
Experiment [8] has as its system Escherichia coli. The experiment is described as follows: Antimicrobial activity against Escherichia coli DH5alpha harbouring plasmid BK-VIM-19 expressing beta-lactamase VIM-19 by microdilution method in presence of 2 ug/ml clavulanic acid. Summed up:
as §1

Experiment [9] relates to Escherichia coli. In words: Antimicrobial activity against Escherichia coli 138 expressing beta-lactamase VIM-19 by microdilution method. Summed up:
as §2

Experiment [10] deals with Klebsiella pneumoniae. The experiment is described as follows: Antimicrobial activity against Klebsiella pneumoniae 2878 strain expressing beta-lactamase VIM-19 by microdilution method. In a few lines: as §2
In experiment [11] the test system is Providencia stuartii. The experiment is described as follows: Antimicrobial activity against Providencia stuartii 6858 strain expressing beta-lactamase VIM-19 by microdilution method in presence of 2 ug/ml clavulanic acid. In a few lines:
as §2

For experiment [12], the system named is Klebsiella pneumoniae. The experiment is described as follows: Antimicrobial activity against Klebsiella pneumoniae 2878 strain expressing beta-lactamase VIM-19 by microdilution method in presence of 2 ug/ml clavulanic acid. Summed up: as §2
The subject of experiment [13] is Escherichia coli. In words: Antimicrobial activity against Escherichia coli 2603 strain expressing beta-lactamase VIM-19 by microdilution method. In a few lines: as §2
The test system of experiment [14] is Escherichia coli. In words: Antimicrobial activity against Escherichia coli 2603 strain expressing beta-lactamase VIM-19 by microdilution method in presence of 2 ug/ml clavulanic acid. In a few lines: as §2
Experiment [15] relates to Escherichia coli. The experiment is described as follows: Antimicrobial activity against Escherichia coli 138 expressing beta-lactamase VIM-19 by microdilution method in presence of 2 ug/ml clavulanic acid. Summed up: as §2
For experiment [16], the system named is Escherichia coli. In words: Antimicrobial activity against Escherichia coli C600 2878 transconjugate expressing beta-lactamase VIM-19 by microdilution method. Summed up:
as §1

Experiment [17] deals with Klebsiella pneumoniae. The experiment is described as follows: Antimicrobial activity against Klebsiella pneumoniae 6828 strain expressing beta-lactamase VIM-19 by microdilution method. Summed up: as §2
The subject of experiment [18] is Escherichia coli. The experiment is described as follows: Antimicrobial activity against Escherichia coli DH5alpha harbouring plasmid BK-VIM-19 expressing beta-lactamase VIM-19 by microdilution method. Summed up:
as §1

For experiment [19], the system named is Escherichia coli. In words: Antimicrobial activity against Escherichia coli 2603 strain expressing beta-lactamase VIM-19 […] in presence of 4 ug/ml Tazobactam.
In experiment [20] the test system is Klebsiella pneumoniae. The experiment is described as follows: Antimicrobial activity against Klebsiella pneumoniae 2878 strain expressing beta-lactamase VIM-19 by microdilution method in presence of 4 ug/ml Tazobactam. Summed up:
as §2

For experiment [21], the system named is Escherichia coli. The experiment is described as follows: Antimicrobial activity against Escherichia coli 138 expressing beta-lactamase VIM-19 by microdilution method in presence of 4 ug/ml Tazobactam. In a few lines:
as §1

Experiment [22] deals with Escherichia coli. In words: Antimicrobial activity against Escherichia coli DH5alpha harbouring plasmid BK-VIM-19 expressing beta-lactamase VIM-19 by microdilution method in presence of 4 ug/ml Tazobactam. Summed up:
as §1

Experiment [23] concerns Klebsiella pneumoniae. The experiment is described as follows: Antimicrobial activity against Klebsiella pneumoniae 6828 strain expressing beta-lactamase VIM-19 […] in presence of 4 ug/ml Tazobactam.
Experiment [24] concerns Escherichia coli. The experiment is described as follows: Antimicrobial activity against Escherichia coli C600 2878 transconjugate expressing beta-lactamase VIM-19 by microdilution method in presence of 4 ug/ml Tazobactam. In a few lines: as §1
For experiment [25], the system named is Escherichia coli. In words: Antimicrobial activity against Escherichia coli harbouring plasmidBK-CMV expressing beta-lactamase VIM-19 […] in presence of 4 ug/ml Tazobactam.
The subject of experiment [26] is Providencia stuartii. The experiment is described as follows: Antimicrobial activity against Providencia stuartii 6858 strain expressing beta-lactamase VIM-19 by microdilution method in presence of 4 ug/ml Tazobactam. Summed up:
as §2

Experiment [27] has as its system Escherichia coli. The experiment is described as follows: Antimicrobial activity against Escherichia coli DH5alpha 2878 transformant expressing beta-lactamase VIM-19 […] in presence of 4 ug/ml Tazobactam.

Molecules are shown by their SMILES. In brackets after ≈: the same amount, converted by molar mass. Bounds are passed on as bounds.

Regarding `CC1(C)S[C@@H]2[C@H](NC(=O)[C@H](N)c3ccc(O)cc3)C(=O)N2[C@H]1C(=O)O` [AMOXICILLIN], the MIC with Escherichia coli [1] was 4 µg/mL; in the experiment on Escherichia coli [2], 4 µg/mL (≈ 10.9 µM); in the experiment on Providencia stuartii [3], greater than 2050 µg/mL; in the experiment on Escherichia coli [4], greater than 2050 µg/mL; in the experiment on Escherichia coli [5], greater than 2050 µg/mL; in the experiment with Escherichia coli [6], greater than 2050 µg/mL. The MIC in the experiment on Klebsiella pneumoniae [7], with Escherichia coli [8], in the experiment on Escherichia coli [9], with Klebsiella pneumoniae [10], in the experiment with Providencia stuartii [11] and in the experiment on Klebsiella pneumoniae [12] was greater than 2050 µg/mL throughout. Further, the MIC in the experiment on Escherichia coli [13], in the experiment with Escherichia coli [14], with Escherichia coli [15], in the experiment with Escherichia coli [16], in the experiment with Klebsiella pneumoniae [17] and with Escherichia coli [18] was greater than 2050 µg/mL throughout.
Regarding `CCN1CCN(C(=O)N[C@@H](C(=O)N[C@@H]2C(=O)N3[C@@H]2SC(C)(C)[C@@H]3C(=O)O)c2ccccc2)C(=O)C1=O` [PIPERACILLIN], the MIC in the experiment with Escherichia coli [19] worked out at 1020 µg/mL; in the experiment with Escherichia coli [2], 2 µg/mL (≈ 3.86 µM); against Providencia stuartii [3], 256 µg/mL (≈ 495 µM); in the experiment on Escherichia coli [4], 1020 µg/mL (≈ 1980 µM); in the experiment on Klebsiella pneumoniae [20] it was 2050 µg/mL; with Escherichia coli [21], 2050 µg/mL. Further, the MIC in the experiment with Escherichia coli [22] is 512 µg/mL; in the experiment on Klebsiella pneumoniae [23], 1020 µg/mL; in the experiment with Escherichia coli [24], 512 µg/mL; against Escherichia coli [9] it was greater than 2050 µg/mL; in the experiment on Escherichia coli [25], 2 µg/mL; in the experiment on Klebsiella pneumoniae [10], 2050 µg/mL (≈ 3960 µM). The MIC in the experiment on Providencia stuartii [26] was 256 µg/mL; in the experiment on Escherichia coli [13] it was greater than 2050 µg/mL; against Escherichia coli [16], 512 µg/mL (≈ 989 µM); in the experiment on Escherichia coli [27], 1020 µg/mL; with Klebsiella pneumoniae [17] it was 1020 µg/mL (≈ 1980 µM); against Escherichia coli [18], 512 µg/mL (≈ 989 µM).
